In ChEMBL document CHEMBL3091301, “Xanthohumol modulates inflammation, oxidative stress, and angiogenesis in type 1 diabetic rat skin wound healing” (2013):
The source made the active and inactive calls. No cut-off for these calls is given here.

Columns and labels:
[1] = test system: Rattus norvegicus; experiment: (§1) Antioxidant activity in streptozotocin-induced diabetic Wistar rat model assessed as reduction in 3-NT protein expression in liver at 10 mg/L, po administered with superbock stout beer for 5 weeks prior to wounding measured on day 7 post-wounding by Western blotting analysis (reference value: 5.52 +/- 1.64%); format: functional; parameters: scale not given: the % may be the effect or the level left
[2] = test system: Rattus norvegicus; experiment: Antiinflammatory activity in streptozotocin-induced diabetic Wistar rat model assessed as reduction in N-acetylglucosaminidase level in serum at 10 mg/L, po administered with superbock stout beer for 5 weeks prior to wounding measured on day 7 post-wounding relative to control; format: functional, organism-based
[3] = test system: Rattus norvegicus; experiment: Antioxidant activity in streptozotocin-induced diabetic Wistar rat model assessed as increase in reduced/oxidized glutathione ratio in serum at 10 mg/L, po administered with superbock stout beer for 5 weeks prior to wounding measured on day 7 post-wounding by RP-HPLC analysis; format: functional, organism-based
Procedure, shortened: (§2)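 Plasma reduced and oxidized glutathione separated and quantified by reversed-phase HPLC with a GSH/GSSG kit. Samples came from skin-injured STZ-diabetic rats after five weeks of ad libitum beverage. Expressed as percent of control; n = 4–6.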

[4] = test system: Rattus norvegicus; experiment: Antiangiogenic activity in streptozotocin-induced diabetic Wistar rat model assessed as decrease in microvessel density in wound region at 10 mg/L, po administered with superbock stout beer for […] prior to wounding measured on day 7 post-wounding by wound healing assay; format: functional, organism-based
Procedure, shortened: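 Beverage given ad libitum, renewed every two days, kept in dark bottles. Vessels counted in three dorsal skin wound sections per animal and normalized to section area; each separate stained endothelial cell or cluster counted as one vessel; n = 4–6.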

[5] = test system: Rattus norvegicus; experiment: as §1, with “hepatic” for “3-NT”, “carbonylation” for “expression in liver”, “13.80” for “5.52”, “1.12%)” for “1.64%)”; format: functional; parameters: scale not given: the % may be the effect or the level left
[6] = test system: Rattus norvegicus; experiment: Antioxidant activity in streptozotocin-induced diabetic Wistar rat model assessed as reduction in protein carbonylation in kidney at 10 mg/L, po administered with superbock stout beer for 5 weeks prior to wounding measured on day 7 post-wounding by Western blotting analysis relative to control; format: functional, organism-based
[7] = test system: Rattus norvegicus; experiment: Antioxidant activity in streptozotocin-induced diabetic Wistar rat model assessed as decrease in H2O2 release in kidney at 10 mg/L, po administered with superbock stout beer for 5 weeks prior to wounding measured on day 7 post-wounding by fluorescence assay relative to control; format: functional, organism-based
Procedure, shortened: (§3)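 Fresh kidney or liver cut into 3 mm3 pieces and incubated 90 min at 37 °C in oxygenated, shaken Krebs-HEPES (pH 7.4, 5 mM glucose). H2O2 released measured by Amplex Red fluorescence. Expressed as percent of healthy control; means ± SEM, n = 4–6.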

[8] = test system: Rattus norvegicus; experiment: Antiangiogenic activity in streptozotocin-induced diabetic Wistar rat model assessed as reduction in VEGF-A level in plasma at 10 mg/L, po administered with superbock stout beer for 5 weeks prior to wounding measured on day 7 post-wounding by ELISA; format: functional, organism-based
Procedure, shortened: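 STZ-diabetic male Wistar rats (50 mg/kg i.p.; glucose >250 mg/dL) drinking the beverage ad libitum for five weeks, with skin injury. Plasma VEGF-A measured by rat VEGF Quantikine ELISA per kit instructions; means ± SEM, n = 4–6; ANOVA with Bonferroni.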

[9] = test system: Rattus norvegicus; experiment: Antioxidant activity in streptozotocin-induced diabetic Wistar rat model assessed as increase in reduced glutathione level in serum at 10 mg/L, po administered with superbock stout beer for 5 weeks prior to wounding measured on day 7 post-wounding by RP-HPLC analysis; format: functional, organism-based; procedure, shortened: as §2
[10] = test system: Rattus norvegicus; experiment: Antiinflammatory activity in streptozotocin-induced diabetic Wistar rat model assessed as reduction in IL1beta level in serum at 10 mg/L, po administered with superbock stout beer for 5 weeks prior to wounding measured on day 7 post-wounding by ELISA (reference value: 20.94 +/- 2.17 pg/mL); format: functional
[11] = test system: Rattus norvegicus; experiment: as §1, with “kidney” for “liver”, “3.76” for “5.52”, “0.57%)” for “1.64%)”; format: functional; parameters: scale not given: the % may be the effect or the level left
[12] = test system: Rattus norvegicus; experiment: Antioxidant activity in streptozotocin-induced diabetic Wistar rat model assessed as […] in H2O2 release in liver at 10 mg/L, po administered with superbock stout beer for 5 weeks prior to wounding measured on day 7 post-wounding by fluorescence assay relative to control; format: functional, organism-based; procedure, shortened: as §3
[13] = test system: Rattus norvegicus; experiment: Antiinflammatory activity in streptozotocin-induced diabetic Wistar rat model assessed as reduction in nitric oxide level in serum at 10 mg/L, po administered with superbock stout beer for 5 weeks prior to wounding measured on day 7 post-wounding by Griess method relative to control; format: functional, organism-based

- Activity [2]: Active
SMILES: COc1cc(O)c(CC=C(C)C)c(O)c1C(=O)/C=C/c1ccc(O)cc1 [XANTHOHUMOL]
- Activity [1]: 1.38%
- Activity [3]: Active
- Activity [4]: Active
- Activity [5]: 4.67%
- Activity [6]: Active
- Activity [7]: Active
- Activity [8]: Active
- Activity [9]: Active
- Activity [10]: 13.36 pg/mL
- Activity [11]: 1.99%
- Activity [12]: Active
- Activity [13]: Active
